From ChEMBL document CHEMBL1142933, “Rational design of novel, potent small molecule pan-selectin antagonists” (J Med Chem, 2007)

Columns and labels:
[1] = biological target: T1, P-selectin (Homo sapiens) (UniProt P16109); experiment: Inhibition of human P-selectin after 2 hrs at 100 uM
T1 sequence (whole entry): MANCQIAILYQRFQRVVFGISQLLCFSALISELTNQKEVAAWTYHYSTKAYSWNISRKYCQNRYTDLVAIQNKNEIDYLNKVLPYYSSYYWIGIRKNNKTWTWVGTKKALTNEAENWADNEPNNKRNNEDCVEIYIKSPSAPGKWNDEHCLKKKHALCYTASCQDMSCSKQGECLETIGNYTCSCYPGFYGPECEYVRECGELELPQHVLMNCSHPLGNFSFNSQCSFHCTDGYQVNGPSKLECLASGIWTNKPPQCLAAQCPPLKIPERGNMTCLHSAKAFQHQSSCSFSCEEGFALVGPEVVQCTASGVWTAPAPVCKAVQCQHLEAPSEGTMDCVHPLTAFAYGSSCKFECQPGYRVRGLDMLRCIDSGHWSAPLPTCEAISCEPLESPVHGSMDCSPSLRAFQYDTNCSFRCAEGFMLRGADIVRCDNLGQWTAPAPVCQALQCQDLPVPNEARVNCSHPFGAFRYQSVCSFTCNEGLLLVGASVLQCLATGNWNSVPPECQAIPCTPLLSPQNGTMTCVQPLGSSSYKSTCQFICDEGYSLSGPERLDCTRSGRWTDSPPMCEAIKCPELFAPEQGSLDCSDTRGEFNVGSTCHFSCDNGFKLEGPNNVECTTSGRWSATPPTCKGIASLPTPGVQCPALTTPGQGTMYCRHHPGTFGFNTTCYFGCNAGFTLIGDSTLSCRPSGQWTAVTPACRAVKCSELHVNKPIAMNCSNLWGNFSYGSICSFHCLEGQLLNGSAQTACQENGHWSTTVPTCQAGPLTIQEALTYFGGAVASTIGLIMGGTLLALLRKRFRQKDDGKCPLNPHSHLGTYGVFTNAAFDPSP
Procedure, shortened: (§1)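 Human E-, P- or L-selectin/Fc chimera (0.61 nM) captured on anti-Fc-coated wells, then incubated 2 h at 37 °C with peroxidase-streptavidin-complexed sLeX-tyrosine sulfate polyacrylamide ligand plus compound at 100 µM in HEPES buffer pH 7.4 with CaCl2, 1% DMSO. Bound ligand measured by TMB, OD 450 vs 620 nm; % inhibition reported.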

[2] = biological target: T2, E-selectin (Homo sapiens) (UniProt P16581); experiment: Inhibition of human E-selectin after 2 hrs at 100 uM; procedure, shortened: as §1
T2 sequence (whole entry): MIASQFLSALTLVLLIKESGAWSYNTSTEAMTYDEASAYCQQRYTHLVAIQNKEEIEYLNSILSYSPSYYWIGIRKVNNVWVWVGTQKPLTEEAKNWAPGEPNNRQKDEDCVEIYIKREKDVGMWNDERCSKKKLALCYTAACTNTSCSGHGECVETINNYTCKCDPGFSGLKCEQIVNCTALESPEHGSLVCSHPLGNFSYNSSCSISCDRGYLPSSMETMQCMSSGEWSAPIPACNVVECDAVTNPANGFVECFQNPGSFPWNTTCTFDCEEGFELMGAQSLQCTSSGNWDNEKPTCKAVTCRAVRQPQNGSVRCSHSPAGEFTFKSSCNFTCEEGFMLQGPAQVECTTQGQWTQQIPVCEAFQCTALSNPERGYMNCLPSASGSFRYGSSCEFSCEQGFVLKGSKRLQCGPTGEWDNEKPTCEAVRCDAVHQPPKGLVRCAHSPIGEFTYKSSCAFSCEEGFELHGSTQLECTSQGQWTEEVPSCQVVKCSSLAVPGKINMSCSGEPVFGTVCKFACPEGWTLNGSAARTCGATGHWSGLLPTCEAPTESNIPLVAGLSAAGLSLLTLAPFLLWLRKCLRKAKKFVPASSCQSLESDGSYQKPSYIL

[3] = biological target: T3, L-selectin (Homo sapiens) (UniProt P14151); experiment: Inhibition of human L-selectin after 2 hrs at 100 uM; procedure, shortened: as §1
T3 sequence (whole entry): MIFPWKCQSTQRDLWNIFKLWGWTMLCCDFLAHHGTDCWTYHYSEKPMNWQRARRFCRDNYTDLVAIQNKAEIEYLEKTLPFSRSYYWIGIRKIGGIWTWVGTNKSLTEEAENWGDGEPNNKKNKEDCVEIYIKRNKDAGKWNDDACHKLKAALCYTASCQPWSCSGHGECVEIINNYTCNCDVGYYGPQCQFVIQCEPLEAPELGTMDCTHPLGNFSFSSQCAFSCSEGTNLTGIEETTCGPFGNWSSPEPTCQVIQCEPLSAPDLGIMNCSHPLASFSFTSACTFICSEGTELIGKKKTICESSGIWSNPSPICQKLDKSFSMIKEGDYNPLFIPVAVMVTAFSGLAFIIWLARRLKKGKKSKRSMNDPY

HL-60 [4] = experiment: Inhibition of attachment of HL60 cells to E-selectin at 109 uM after 5 mins; type: functional; details: Homo sapiens, HL-60, 5 min
Procedure, shortened: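 Dishes coated with E- or P-selectin/Fc chimera, blocked with BSA, mounted in a parallel flow chamber run recirculating; HL-60 cells at 2.4 million/mL final. Cells attached after 5 min continuous flow at calculated shear 1 dyn/cm², with 109 µM compound or DMSO vehicle, counted in five low power fields. Mean inhibition as % of vehicle control from mean cells/field of at least two independent experiments.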

HL-60 [5] = experiment: Inhibition of attachment of HL60 cells to P-selectin at 109 uM after 5 mins; type: functional; details: Homo sapiens, HL-60, 5 min
Procedure, shortened: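 Dishes coated with E- or P-selectin/Fc chimera, blocked with BSA, mounted in a parallel flow chamber run recirculating; HL-60 cells at 2.4 million/mL final. Mean inhibition as % of vehicle control from mean cells/field of at least two independent experiments.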

Structure (SMILES) | inhibition [1] [%] | inhibition [2] [%] | inhibition [3] [%] | inhibition at 109 µM (HL-60 [4]) [%] | inhibition at 109 µM (HL-60 [5]) [%]
O=C(O)C1=C[C@@H](O)[C@@H](O)[C@H](O)C1 | -1 | 25.6 | 12.2 | – | –
O=C(O)c1cccc(O)c1O | -3 | 6 | 1.1 | – | –
O=C(O)c1ccc(O)c(O)c1 | – | 19.5 | 1.3 | – | –

Continued, in another order:

inhibition [1] [%] | inhibition [2] [%] | inhibition [3] [%] | Structure (SMILES) | inhibition at 109 µM (HL-60 [4]) [%] | inhibition at 109 µM (HL-60 [5]) [%]
52 | 37.6 | 51.7 | O=c1cc(-c2ccccc2)oc2cc(O)c(O)c(O)c12 | – | –
77 | 3.1 | 83.6 | O=c1c(O)cccc2cc(O)c(O)c(O)c12 | – | –
-5.3 | 15 | 4.3 | O=c1cc(-c2ccccc2)oc2cc(O)cc(O)c12 | – | –
1.7 | 8.3 | 13.5 | Oc1cccc(O)c1O [PYROGALLOL] | 47 | 24
